Results collected from several papers.
SLC18A2: Synaptic vesicular amine transporter (SLC18A2, Homo sapiens, UniProt Q05940)
LATS1: Serine/threonine-protein kinase LATS1 (LATS1, Homo sapiens, UniProt O95835)
CA1: Carbonic anhydrase 1 (CA1, Homo sapiens, UniProt P00915)

Structure (SMILES) | target | effect on | action | method | pH | setting | IC50 [µM]
N#Cc1ccc2[nH]cc(CCCCN3CCN(c4ccc5oc(C(N)=O)cc5c4)CC3)c2c1 | SLC18A2 | transporter uptake | inhibitor | radiometric | – | cell membranes | 0.069
Cc1cc(-c2ccnc3[nH]cc(F)c23)cc(F)c1[C@@]1(O)[C@H](C)CN(C2CCS(=O)(=O)CC2)C[C@@H]1C | LATS1 | target engagement in cells | – | BRET | – | – | 0.136
CC(C)[C@H](N)C(=O)OCCOCn1cnc2c(=O)[nH]c(N)nc21 | Carbonic anhydrase 2 (CA2, Homo sapiens, UniProt P00918) | enzyme activity | inhibitor | absorbance | pH 7.4 | – | 9.1
Clc1ccc(Cn2c(CN3CCCC3)nc3ccccc32)cc1 | SLC18A2 | transporter uptake | inhibitor | – | – | – | 7.23
OC1(c2ccc(-c3ccnc4[nH]cc(F)c34)cc2)CCNC1 (centres unmarked) | LATS1 | target engagement in cells | – | BRET | – | – | 10.3
OC1(c2ccc(Cl)c(C(F)(F)F)c2)CCN(CCCC(c2ccc(F)cc2)c2ccc(F)cc2)CC1 | SLC18A2 | transporter uptake | inhibitor | radiometric | – | cell membranes | 0.594
CCOCCn1c(C2CCN(CCc3ccc(C(C)(C)C(=O)O)cc3)CC2)nc2ccccc21 | CA1 | enzyme activity | inhibitor | absorbance | pH 7.4 | – | 14
CCOc1ccccc1OCCN[C@H](C)Cc1ccc(OC)c(S(N)(=O)=O)c1 | SLC18A2 | transporter uptake | inhibitor | – | – | – | 1.86
Cc1cc(-c2ccnc3[nH]cc(F)c23)cc(F)c1[C@@]1(O)[C@H](C)CN(C2COC2)C[C@@H]1C | LATS1 | target engagement in cells | – | BRET | – | – | 0.058
Nc1nc2c(ncn2COCCO)c(=O)[nH]1 | CA1 | enzyme activity | inhibitor | absorbance | pH 7.4 | – | 10.8
OC1(c2ccc(-c3ccnc4[nH]cc(F)c34)cc2)CCCNC1 (centres unmarked) | LATS1 | target engagement in cells | – | BRET | – | – | 9.97
OCCOCCN1CCN(C(c2ccccc2)c2ccc(Cl)cc2)CC1 (centres unmarked) | CA1 | enzyme activity | inhibitor | absorbance | pH 7.4 | – | 15.1
CC(=O)N1C[C@@H](C)[C@](O)(c2c(C)cc(-c3ccnc4[nH]cc(F)c34)cc2F)[C@@H](C)C1 | LATS1 | target engagement in cells | – | BRET | – | – | 0.077
COc1ccnc(C[S+]([O-])c2nc3ccc(OC(F)F)cc3[nH]2)c1OC (centres unmarked) | CA1 | enzyme activity | inhibitor | absorbance | pH 7.4 | – | 10.6
C=CCNc1c2c([nH]c(=O)c1C(=O)OCC)CCC2 | Gag-Pol polyprotein, reverse transcriptase (gag-pol, Human immunodeficiency virus 1, UniProt P03366) | enzyme activity | inhibitor | – | – | – | > 100
O=C(O)COCCN1CCN(C(c2ccccc2)c2ccc(Cl)cc2)CC1 (centres unmarked) | CA1 | enzyme activity | inhibitor | absorbance | pH 7.4 | – | 14.6
CCCCN(CCCC)CCC(O)c1cc2c(Cl)cc(Cl)cc2c2cc(C(F)(F)F)ccc12 (centres unmarked) | SLC18A2 | transporter uptake | inhibitor | radiometric | – | cell membranes | 0.94
NC(=O)c1nnn(Cc2cc(Cl)c(C(=O)c3ccc(Cl)cc3)c(Cl)c2)c1N | Alpha-2A adrenergic receptor (ADRA2A, Homo sapiens, UniProt P08913) | cAMP | antagonist | – | – | – | 0.612
COc1cc2ncnc(Nc3ccc(F)c(Cl)c3)c2cc1NC(=O)/C=C/CN1CCCCC1 | SLC18A2 | transporter uptake | inhibitor | radiometric | – | cell membranes | 0.433
OC1(c2ccc(-c3ccnc4[nH]cc(F)c34)cc2)CNC1 | LATS1 | target engagement in cells | – | BRET | – | – | 28.4
